{"source": "ChEMBL document CHEMBL2021854", "about": "“2-Aminopyrimidine based 4-aminoquinoline anti-plasmodial agents. Synthesis, biological activity, structure-activity relationship and mode of action studies” (Eur J Med Chem, 2012)", "note": "pEC50: −log10 of the molar value.", "data": [{"test_system": "Coxsackievirus B4", "assay": "Antiviral activity against Coxsackie virus B4 infected in human HeLa cells assessed as inhibition of virus-induced cytopathogenicity after 4 days", "type": "functional, organism-based", "settings": "Enterovirus B, 96 h", "method_in_brief": "(§1)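 Confluent HEL, Vero or HeLa monolayers were inoculated with 100 CCID50 of virus in the presence of varying concentrations of compound. Cytopathicity was scored when it reached completion in untreated, virus-infected control cultures.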", "values": [{"smiles": "CCOC(=O)c1c(C)nc(NCCCCNc2ccnc3cc(Cl)ccc23)nc1C", "pEC50": "< 4.70"}]}, {"test_system": "Respiratory syncytial virus", "assay": "Antiviral activity against Respiratory syncytial virus infected in human HeLa cells assessed as inhibition of virus-induced cytopathogenicity after 4 days", "type": "functional, organism-based", "settings": "96 h", "method_in_brief": "as §1", "values": [{"smiles": "CCOC(=O)c1c(C)nc(NCCCCNc2ccnc3cc(Cl)ccc23)nc1C", "pEC50": "< 4.70"}]}, {"test_system": "Influenza A virus", "assay": "Antiviral activity against Influenza A virus H1N1 infected in MDCK cells assessed as reduction visual scoring of virus-induced cytopathogenicity after 4 days", "type": "functional, organism-based", "settings": "96 h", "method_in_brief": "(§2)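 MDCK monolayers infected with 100 CCID50 of influenza A (H1N1 or H3N2) or influenza B, with varying compound concentrations. Cytopathicity read when untreated infected controls reached complete CPE.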", "values": [{"smiles": "CCOC(=O)c1c(C)nc(NCCCCNc2ccnc3cc(Cl)ccc23)nc1C", "pEC50": "< 6.10"}]}, {"test_system": "Influenza A virus", "assay": "Antiviral activity against Influenza A virus H3N2 infected in MDCK cells assessed as reduction visual scoring of virus-induced cytopathogenicity after 4 days", "type": "functional, organism-based", "settings": "96 h", "method_in_brief": "as §2", "values": [{"smiles": "CCOC(=O)c1c(C)nc(NCCCCNc2ccnc3cc(Cl)ccc23)nc1C", "pEC50": "< 6.10"}]}, {"test_system": "Influenza B virus", "assay": "Antiviral activity against Influenza B virus infected in MDCK cells assessed as reduction visual scoring of virus-induced cytopathogenicity after 4 days", "type": "functional, organism-based", "settings": "96 h", "method_in_brief": "as §2", "values": [{"smiles": "CCOC(=O)c1c(C)nc(NCCCCNc2ccnc3cc(Cl)ccc23)nc1C", "pEC50": "< 6.10"}]}, {"test_system": "Influenza A virus", "assay": "Antiviral activity against Influenza A virus H1N1 infected in MDCK cells assessed as inhibition of virus-induced cytopathogenicity after 4 days by colorimetric formazan-based MTS assay", "type": "functional, organism-based", "settings": "96 h", "values": [{"smiles": "CCOC(=O)c1c(C)nc(NCCCCNc2ccnc3cc(Cl)ccc23)nc1C", "pEC50": "< 6.10"}]}, {"test_system": "Influenza A virus", "assay": "Antiviral activity against Influenza A virus H3N2 infected in MDCK cells assessed as inhibition of virus-induced cytopathogenicity after 4 days by colorimetric formazan-based MTS assay", "type": "functional, organism-based", "settings": "96 h", "values": [{"smiles": "CCOC(=O)c1c(C)nc(NCCCCNc2ccnc3cc(Cl)ccc23)nc1C", "pEC50": "< 6.10"}]}, {"test_system": "Influenza B virus", "assay": "Antiviral activity against Influenza B virus infected in MDCK cells assessed as inhibition of virus-induced cytopathogenicity after 4 days by colorimetric formazan-based MTS assay", "type": "functional, organism-based", "settings": "96 h", "values": [{"smiles": "CCOC(=O)c1c(C)nc(NCCCCNc2ccnc3cc(Cl)ccc23)nc1C", "pEC50": "< 6.10"}]}, {"test_system": "Human betaherpesvirus 5", "assay": "Antiviral activity against Cytomegalovirus AD-169 infected in HEL cells assessed as inhibition of virus plaque formation after 4 days", "type": "functional, organism-based", "settings": "Human betaherpesvirus 5, AD169, HEL, 96 h", "values": [{"smiles": "CCOC(=O)c1c(C)nc(NCCCCNc2ccnc3cc(Cl)ccc23)nc1C", "pEC50": "< 5.40"}]}, {"test_system": "Human betaherpesvirus 5", "assay": "Antiviral activity against Human cytomegalovirus Davis infected in HEL cells assessed as inhibition of virus plaque formation after 4 days", "type": "functional, organism-based", "settings": "Human betaherpesvirus 5, Davis, 96 h", "values": [{"smiles": "CCOC(=O)c1c(C)nc(NCCCCNc2ccnc3cc(Cl)ccc23)nc1C", "pEC50": 5.28}]}, {"test_system": "HeLa", "assay": "Cytotoxicity against human HeLa cells assessed as cell viability by colorimetric formazan-based MTS assay", "settings": "not given", "units": {"CC50": "µM"}, "values": [{"smiles": "CCOC(=O)c1c(C)nc(NCCCCNc2ccnc3cc(Cl)ccc23)nc1C", "CC50": 6.07}]}, {"test_system": "Human alphaherpesvirus 3", "assay": "Antiviral activity against […] expressing thymidine kinase infected in HEL cells assessed as reduction of virus plaque formation after 4 days", "type": "functional, cell-based", "settings": "Human alphaherpesvirus 3, strain Oka vaccine, 96 h", "values": [{"smiles": "CCOC(=O)c1c(C)nc(NCCCCNc2ccnc3cc(Cl)ccc23)nc1C", "pEC50": 5.03}]}, {"test_system": "Human alphaherpesvirus 3", "assay": "Antiviral activity against thymidine kinase-deficient […] infected in HEL cells assessed as reduction of virus plaque formation after 4 days", "type": "functional, organism-based", "settings": "Human alphaherpesvirus 3, 07-1, HEL, 96 h", "values": [{"smiles": "CCOC(=O)c1c(C)nc(NCCCCNc2ccnc3cc(Cl)ccc23)nc1C", "pEC50": "< 4.70"}]}, {"test_system": "not listed separately", "assay": "Cytotoxicity against cat CRFK cells assessed as cell viability by colorimetric formazan-based MTS assay", "parameters": "species or system Felis catus", "settings": "crfk", "units": {"CC50": "µM"}, "values": [{"smiles": "CCOC(=O)c1c(C)nc(NCCCCNc2ccnc3cc(Cl)ccc23)nc1C", "CC50": 14.5}]}, {"test_system": "Feline infectious peritonitis virus", "assay": "Antiviral activity against FIPV infected in cat CRFK cells assessed as inhibition of virus-induced cytopathic effect after 4 days by colorimetric formazan-based MTS assay", "type": "functional, cell-based", "settings": "Alphacoronavirus 1, CRFK, 96 h", "values": [{"smiles": "CCOC(=O)c1c(C)nc(NCCCCNc2ccnc3cc(Cl)ccc23)nc1C", "pEC50": "< 5.40"}]}, {"test_system": "Felid alphaherpesvirus 1", "assay": "Antiviral activity against Feline herpesvirus infected in cat CRFK cells assessed as inhibition of virus-induced cytopathic effect after 4 days by colorimetric formazan-based MTS assay", "type": "functional, organism-based", "settings": "Felid alphaherpesvirus 1, CRFK, 96 h", "values": [{"smiles": "CCOC(=O)c1c(C)nc(NCCCCNc2ccnc3cc(Cl)ccc23)nc1C", "pEC50": "< 5.40"}]}, {"test_system": "Human immunodeficiency virus 1", "assay": "Antiviral activity against HIV1 infected in human CEM cells assessed as inhibition of virus-induced cytopathic effect after 4 days", "type": "functional, organism-based", "settings": "Human immunodeficiency virus 1, CCRF-CEM, 96 h", "method_in_brief": "(§3)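 CEM T-lymphocytes (~3 × 10^5 cells/ml) were infected with HIV-1 IIIB or HIV-2 ROD at ~100 CCID50, then immediately plated with a range of compound concentrations. Giant cell formation was scored microscopically after 4 days at 37 °C. Cytostatic activity was tested in parallel in uninfected CEM cells.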", "values": [{"smiles": "CCOC(=O)c1c(C)nc(NCCCCNc2ccnc3cc(Cl)ccc23)nc1C", "pEC50": "< 5.70"}]}, {"test_system": "Human immunodeficiency virus 2", "assay": "Antiviral activity against HIV2 infected in human CEM cells assessed as inhibition of virus-induced cytopathic effect after 4 days", "type": "functional, organism-based", "settings": "Human immunodeficiency virus 2, CCRF-CEM, 96 h", "method_in_brief": "as §3", "values": [{"smiles": "CCOC(=O)c1c(C)nc(NCCCCNc2ccnc3cc(Cl)ccc23)nc1C", "pEC50": "< 5.70"}]}, {"test_system": "not listed separately", "assay": "Inhibition of beta-hematin formation assessed as Ferriprotoporphyrin IX biomineralisation at 1 mg/ml after 24 hrs", "type": "functional", "settings": "not given", "method_in_brief": "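Hemin chloride (0.5 mg/ml in DMSO) mixed with 0.5 M sodium acetate buffer pH 4.4 and drug or solvent control, incubated 37 °C for 24 h. Pellet washed with DMSO to remove unreacted hemin, dissolved in 0.1 N NaOH, absorbance read at 405 nm; percent inhibition relative to control. Highest concentration tested 1 mg/ml.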", "units": {"inhibition": "%"}, "values": [{"smiles": "CCOC(=O)c1c(C)nc(NCCCCNc2ccnc3cc(Cl)ccc23)nc1C", "inhibition": 100}]}]}
